Measurements as given in publication PMC4361903 (Blood, 2010).
Values belong to the molecule of their own block, whether it stands above or below them. Where no end group is shown, it is not given here. [ ]: non-standard residue; d: D form. pY = N[C@@H](Cc1ccc(OP(=O)(O)O)cc1)C(=O)O

Columns and labels:
Syk (platelet) = Syk (platelet) (UniProt P43405); assay: biotinylated peptide pull-down, Syk blot; conditions: reference: pY7 31-mer peptide; sites T9
[1] = target: dually phosphorylated peptide based on the human FcRγ-chain ITAM, biotinylated (human) (UniProt P30273); assay: SPR
[2] = system: GPVI and FcRγ-chain with mutated C-terminal ITAM tyrosine; format: cell-based; conditions: 10 μg/ml collagen, 6 hrs, 37°C; three separate experiments
Outline: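 DT40 chicken B-cells (RPMI, 10% FBS, 1% chicken serum, 50μM β-mercaptoethanol) electroporated (350V, 500μF) with 2μg/ml each of GPVI and Myc-tagged FcRγ construct, 20μg NFAT-luciferase reporter and 2μg pEF6-lacZ. Live cells counted by trypan blue 20 h post-transfection. Luciferase normalised to β-galactosidase (triplicate readings), expressed as % wild-type response. Surface expression checked by anti-Myc flow cytometry.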

GPVI = conditions: cross-linking of GPVI; ref [8],[9]; cited from earlier work
Syk N-SH2 domain = Syk N-SH2 domain (Homo sapiens, UniProt P43405); assay: Surface plasmon resonance, binding of Syk N-SH2 to immobilised peptide; conditions: SPR, 25°C, pH 7.4, SH2 domain 0-80μM
Syk C-SH2 domain = Syk C-SH2 domain (Homo sapiens, UniProt P43405); assay: Surface plasmon resonance, binding of Syk C-SH2 to immobilised peptide; conditions: SPR, 25°C, pH 7.4, SH2 domain 0-80μM
[3] = target: tandem SH2 domains of Syk (Homo sapiens, UniProt P43405); assay: Surface plasmon resonance, binding of Syk tandem SH2 to immobilised peptide; conditions: SPR, 25°C, pH 7.4, SH2 domains 0-80μM
[4] = system: single C-terminal SH2 domain of Syk; assay: Tryptophan fluorescence titration, Syk C-terminal SH2; format: binding; conditions: same concentration range as tandem SH2 titration; pH 7.5
[5] = target: Syk tandem SH2 domains (GST fusion protein); assay: other fluorescence titration
CLEC-2 = conditions: cross-linking of CLEC-2; ref [4],[6]; cited from earlier work

dually phosphorylated peptide based on the human FcRγ-chain ITAM, biotinylated (human), sequence (P30273 54-82): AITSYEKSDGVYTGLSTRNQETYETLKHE

Molecule: CLEC-2 cytoplasmic tail, 1-31 (from UniProt Q9P126) pY7 pT9 31-mer peptide
binding against the reference (Syk (platelet)): same

Kd [1]: 1.7 µM
Molecule: Syk C-terminal SH2 domain (GST fusion protein) (domain or fragment)

Kd [1]: 19.7 µM
Molecule: Syk N-terminal SH2 domain (GST fusion protein) (domain or fragment)

Kd [1]: 0.02 µM
Molecule: Syk tandem SH2 domains (GST fusion protein) (domain or fragment)

Molecule: collagen
NFAT activation by collagen, C-terminal ITAM tyrosine mutant [2]: abolished
phosphorylation of FcRγ-chain ITAM tyrosines (GPVI): Src kinase-dependent phosphorylation of two conserved tyrosines

Molecule: non-phosphorylated CLEC-2 peptide: corresponding nonphosphorylated 13 amino acid peptide (MQDEDGYITLNIK; also: biotin, end not given here)
detectable binding, N-SH2 (Syk N-SH2 domain): No detectable binding
detectable binding, C-SH2 (Syk C-SH2 domain): No detectable binding
detectable binding, tandem SH2 [3]: No detectable binding

Molecule: tyrosine phosphorylated CLEC-2 peptide: phosphorylated peptide based on the first 13 amino acids of the CLEC-2 tail, which includes the conserved MQDEDGYxxL sequence (MQDEDG[pY]ITLNIK; also: biotin, end not given here)
binding to single C-terminal SH2 domain, tryptophan fluorescence [4]: unable to detect binding

Kd [5]: 5.7 µM
B1: tyrosine-phosphorylated peptide based on the first 13 amino acids of the CLEC-2 cytosolic tail, biotinylated (peptide)
peptide: MQDEDG[pY]ITLNIK
modifications: also: biotinylated, end not given here

B2: podoplanin: transmembrane protein podoplanin (protein, UniProt Q86YL7 23-162, looked up)
Podoplanin: ASTGQPEDDTETTGLEGGVAMPGAEDDVVTPGTSEDRYKSGLTTLVATSVNSVTGIRIEDLPTSESTVHAQEQSPSATASNVATSHSTEKVDGDTQTTVEKDGLSTVTLVGIIVGVLLAIGFIGAIIVVVMRKMSGRYSP
platelet aggregation and secretion (CLEC-2): powerful platelet aggregation and secretion
